From PubChem BioAssay
IDH1 R132H inh = inhibitors of human IDH1 R132H. O75874. IDH1 R132H reductase, diaphorase/resazurin fluorescence, 60 min. inhibition, % at 10 µM. 0.18% of 70,000 active. AID 624101; in the data active means inhibition above about 34%; inconclusive means no clear call, values can overlap the other calls; inactive means below about 11%
Target sequence (O75874 whole entry R132H): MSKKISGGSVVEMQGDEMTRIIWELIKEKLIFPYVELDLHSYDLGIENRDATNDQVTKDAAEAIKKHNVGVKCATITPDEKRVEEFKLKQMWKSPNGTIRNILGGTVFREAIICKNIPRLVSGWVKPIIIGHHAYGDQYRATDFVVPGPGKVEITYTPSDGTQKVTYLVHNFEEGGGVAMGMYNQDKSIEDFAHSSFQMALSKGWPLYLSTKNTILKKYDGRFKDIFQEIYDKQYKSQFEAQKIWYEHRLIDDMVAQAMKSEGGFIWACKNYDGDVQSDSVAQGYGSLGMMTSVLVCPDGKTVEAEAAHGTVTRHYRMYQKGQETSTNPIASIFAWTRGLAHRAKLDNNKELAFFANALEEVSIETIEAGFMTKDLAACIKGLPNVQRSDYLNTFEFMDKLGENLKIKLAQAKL
KDM4C inh = blocks human GASC-1 (KDM4C) demethylase activity. Q9H3R0. GST-KDM4C 2-372, H3K9me3 peptide, LANCE TR-FRET. inhibition, % at 12.5 µM. 0.15% of 96,000 active. AID 720574;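 active means mean replicate inhibition above about 25%, with at least 55% of replicates also reaching it, limit read from the data, passing the limit was not always enough; inconclusive means only one of those two conditions met; inactive means neither condition met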
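System – N-terminal GST-fused human GASC-1 (KDM4C) fragment, residues 2-372 · Input – enzyme final amount 10 nM · Technique – LANCE TR-FRET, Eu antibody, ULight-streptavidin, EDTA, ex 340 nm, em 618/671 nm · Medium – HEPES buffer, pH 7.5, plus ascorbate · Incubation – enzyme reaction 30 min, then detection 60 min, both room temperature · Reagent – H3K9me3 peptide with Fe(II)/2OG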
Of the large screens only hits and unclear results are named; the others gave an inactive call. Many of the other results were omitted from the sample, so hits are more common in it than they were.

C[C@H](CO)N1C[C@H](C)[C@H](CN(C)C(=O)NC2CCCCC2)Oc2ncc(Br)cc2C1=O	IDH1 R132H inh 35.2
CN(C)c1ccc2c(c1)[C@@H]1C[C@H](CC(=O)N3CCCCC3)O[C@H](CO)[C@@H]1O2	KDM4C inh 46 (no result: IDH1 R132H inh)
C[C@H](CO)N1C[C@H](C)[C@H](CN(C)Cc2ccc(F)cc2)Oc2cc(C#CCN(C)C)ccc2S1(=O)=O	KDM4C inh 42
CC(C)C#Cc1ccc2c(c1)O[C@H](CN(C)C(=O)c1cccnc1)[C@@H](C)CN([C@H](C)CO)S2(=O)=O	none
C[C@@H]1CN([C@H](C)CO)S(=O)(=O)c2ccc(-c3cccc(F)c3)cc2O[C@@H]1CN(C)S(=O)(=O)c1ccc(F)cc1	none (no result: IDH1 R132H inh)
COCCNC(=O)C[C@@H]1C[C@H]2c3cc(NC(=O)CN(C)C)ccc3O[C@H]2[C@@H](CO)O1	none
O=C(CNS(=O)(=O)c1ccccc1)Nc1cc(Cl)cc(Cl)c1	none (no result: KDM4C inh)
CN(C)c1ccc2c(c1)[C@@H]1C[C@@H](CC(=O)N3CCc4ccccc4C3)O[C@@H](CO)[C@@H]1O2	none
C[C@H](CO)N1C[C@H](C)[C@H](CN(C)Cc2ccccc2)OCCCC[C@H](C)Oc2ccc(NS(=O)(=O)c3ccc(F)cc3)cc2C1=O	KDM4C inh 59 (no result: IDH1 R132H inh)
CN(C)c1ccc2c(c1)[C@H]1C[C@H](CC(=O)N3CCCCC3)O[C@@H](CO)[C@H]1O2	KDM4C inh 30 (no result: IDH1 R132H inh)
C[C@H]1CN([C@@H](C)CO)S(=O)(=O)c2ccc(C#Cc3ccncc3)cc2O[C@@H]1CN(C)S(=O)(=O)c1ccccc1	KDM4C inh 28
O=C(CC1c2ccccc2Oc2ccccc21)NCCOc1ccccc1Cl	none (no result: KDM4C inh)
Cc1ccccc1S(=O)(=O)NCC[C@H]1CC[C@@H](NC(=O)C2CCCCC2)[C@@H](CO)O1	none
CC(=O)N(C)C[C@@H]1Oc2ncc(-c3ccc(C#N)cc3)cc2C(=O)N([C@H](C)CO)C[C@H]1C	none
C[C@H](CO)N1C[C@H](C)[C@@H](CN(C)Cc2ccccn2)Oc2ncc(C#CC3(O)CCCC3)cc2C1=O	KDM4C inh 41
CN(C)c1ccc2c(c1)[C@@H]1C[C@@H](CC(=O)NCC3CC3)O[C@@H](CO)[C@@H]1O2	KDM4C inh 32
Cc1noc(C)c1S(=O)(=O)N(C)C[C@H]1Oc2ccc(NS(=O)(=O)c3ccccc3)cc2CC(=O)N([C@@H](C)CO)C[C@@H]1C	none
CC(C)CC#Cc1ccc2c(c1)O[C@@H](CN(C)C(=O)NC(C)C)[C@@H](C)CN([C@@H](C)CO)S2(=O)=O	none
CCCCC[C@H](O)CC(=O)CCc1ccc(O)c(OC)c1	none (no result: KDM4C inh)
CC(C)(C)SCCNc1nc(Sc2ccc(Cl)cc2)nc(N2CCSCC2)n1	none (no result: KDM4C inh)
CC(C)C#Cc1ccc2c(c1)O[C@@H](CN(C)C(=O)c1cccnc1)[C@H](C)CN([C@@H](C)CO)S2(=O)=O	IDH1 R132H inh 81, KDM4C inh 52
CC(C)c1ccc(NC(=O)CSc2nnc(-c3ccccc3O)n2C)cc1	none (no result: KDM4C inh)
COc1ccc(CN(C)C[C@@H]2Oc3ccc(NC(=O)C4CCCCC4)cc3CC(=O)N([C@@H](C)CO)C[C@H]2C)cc1	IDH1 R132H inh 106.1, KDM4C inh 84.7
COc1ccccc1-n1nnnc1SCC(=O)Nc1ccc(Br)cc1	none (no result: KDM4C inh)
CC(C)CC#Cc1ccc2c(c1)O[C@@H](CN(C)C(=O)Cc1cccnc1)[C@H](C)CN([C@H](C)CO)S2(=O)=O	IDH1 R132H inh 38
CC(C)(C)c1nc2scc(-c3ccc(Cl)cc3)n2n1	none (no result: KDM4C inh)
CCCNC(=O)C[C@H]1C[C@H]2c3cc(NC(=O)CN(C)C)ccc3O[C@H]2[C@@H](CO)O1	none
Cc1cc(C)c(-n2c(O)c(C=Nc3cccc(O)c3)c(=O)[nH]c2=O)c(C)c1	none (no result: KDM4C inh)
C[C@H]1CN([C@@H](C)CO)C(=O)c2cc(C#Cc3ccccc3)cnc2O[C@@H]1CN(C)CC1CCOCC1	none
CC(Oc1ccc(F)cc1)C(=O)Nc1sc2c(c1C(N)=O)CCCC2 (stereo not drawn)	none (no result: KDM4C inh)
Cc1cc(-n2c(SCC(=O)Nc3ccccc3)nnc2-c2cccnc2)ccc1Cl	none (no result: KDM4C inh)
COc1cccc(-c2cn(CC[C@H]3CC[C@H](NC(=O)CC4CC4)[C@H](CO)O3)nn2)c1	none
CC1CC(=O)c2cc(O)c(O)cc2C1 (stereo not drawn)	none (no result: KDM4C inh)
S=C(NCC1CCCO1)Nc1cnn(Cc2ccc(Cl)cc2)c1 (stereo not drawn)	none (no result: KDM4C inh)
COc1ccc(C(Nc2cccc(C)n2)c2ccc3ccc(C)nc3c2O)c(OC)c1OC (stereo not drawn)	none (no result: KDM4C inh)
C[C@H]1CN([C@@H](C)CO)S(=O)(=O)c2ccc(-c3cncnc3)cc2O[C@@H]1CN(C)C(=O)C1CCCCC1	KDM4C inh 35 (no result: IDH1 R132H inh)
COC(=O)/C=C/c1cc(O)ccc1O	IDH1 R132H inh 88.8 (no result: KDM4C inh)
C[C@H](NC(=O)C[C@H]1C[C@H]2c3cc(NC(=O)NC4CCCCC4)ccc3O[C@H]2[C@@H](CO)O1)c1ccccc1	none
C[C@H](CO)N1C[C@H](C)[C@H](CN(C)C(=O)Nc2ccccc2)OCCCC[C@H](C)Oc2ccc(NS(=O)(=O)c3ccc(Cl)cc3)cc2C1=O	KDM4C inh 79 (no result: IDH1 R132H inh)
Cc1c(NS(=O)(=O)c2cccc3nonc23)c(=O)n(-c2ccccc2)n1C	none (no result: KDM4C inh)
COc1ccc(NC(=O)N(C)C[C@@H]2Oc3cc(-c4ccncc4)ccc3S(=O)(=O)N([C@@H](C)CO)C[C@@H]2C)cc1	none
Cc1ccc(S(=O)(=O)N2[C@@H]3CNC[C@H]2C3c2ccc(-c3cccc(C#N)c3)cc2)cc1 (stereo partly drawn)	none (no result: IDH1 R132H inh)
COC(=O)C[C@H]1C[C@H]2c3cc(N(C)C)ccc3O[C@H]2[C@@H](CO)O1	KDM4C inh 36
CCCC#Cc1ccc2c(c1)O[C@H](CN(C)C)[C@@H](C)CN([C@@H](C)CO)S2(=O)=O	none
CCCNC(=O)Nc1ccc2c(c1)OC[C@H](C)N(C(=O)C1CCOCC1)C[C@H](C)[C@H](OC)CN(C)C2=O	KDM4C inh 35.1
CCOc1ccc(C)cc1S(=O)(=O)NCc1ccco1	none (no result: KDM4C inh)
CN(C)c1ccc2c(c1)[C@H]1C[C@H](CC(=O)NCCc3ccccc3)O[C@H](CO)[C@H]1O2	none
CSc1ccc(C2CN3CCCC3c3ccccc32)cc1 (stereo not drawn)	none (no result: KDM4C inh)
CCCC#Cc1ccc2c(c1)O[C@H](CN(C)Cc1cncnc1)[C@@H](C)CN([C@@H](C)CO)S2(=O)=O	KDM4C inh 39
Cc1ccc(NC(=O)C(Cc2ccccc2)N2C(=O)C3C4CCC(C4)C3C2=O)cc1[N+](=O)[O-] (stereo not drawn)	none (no result: KDM4C inh)
CN(C)c1ccc2c(c1)[C@@H]1C[C@H](CC(=O)N3CCc4ccccc4C3)O[C@H](CO)[C@@H]1O2	none
CCC(C)[C@@H](CO[C@@H](Cc1ccccc1)C(=O)N[C@@H](CCS(C)(=O)=O)C(=O)OC(C)C)NC[C@@H](N)CS (stereo partly drawn)	IDH1 R132H inh 59.6 (no result: KDM4C inh)
C/C=C/c1ccc2c(c1)O[C@@H](CN(C)Cc1ccncc1)[C@H](C)CN([C@H](C)CO)S2(=O)=O	IDH1 R132H inh 43
Cc1ccc2nc(-c3ccc(NC(=O)CSc4ncn[nH]4)cc3)sc2c1	none (no result: KDM4C inh)
C[C@H]1CN([C@@H](C)CO)C(=O)c2cc(Br)cnc2O[C@@H]1CN(C)C(=O)NC1CCCCC1	none (no result: IDH1 R132H inh)
O=S(=O)(N[C@@H]1CC[C@H](CCn2cc(C3(O)CCCC3)nn2)O[C@@H]1CO)c1ccc(F)cc1	none
C[C@H](NC(=O)C[C@@H]1C[C@H]2c3cc(NC(=O)NC4CCCCC4)ccc3O[C@H]2[C@@H](CO)O1)c1ccccc1	KDM4C inh 32
